Source: PMC4191588 (Journal of Medicinal Chemistry, 2014)
Each block holds one compound with its values, some of them ahead of it.

How the values were obtained:
small panel of DUBs = details: cited from earlier work
H1299 cells = assay: Colony formation assay in H1299 cells; assay type: cell-based, human; details: for effect on cell survival (in words) / reduction of colony formation: H1299 cells, 5 μM, 7 days; for reduction of colony formation: relative to DMSO
451 kinases = details: cited from earlier work
Ub-PCNA in H1299 cells = assay: Western blot of monoubiquitinated PCNA; assay type: cell-based, human; details: 4 hr; for change in Ub-PCNA (in words): H1299 cells, 1, 5, and 25 µM; for lowest concentration at which an increase in Ub-PCNA was observed: H1299 cells
USP1/UAF1 = USP1/UAF1 (Homo sapiens, UniProt O94782); assay: USP1/UAF1 quantitative high-throughput screening; assay type: biochemical
[1] = Preliminary in vivo PK studies
Caco-2 = Caco-2 permeability; assay type: in vitro ADME
Mouse plasma stability = assay type: in vitro ADME
Ca^2+ channel = assay: CEREP LeadProfilingScreen2 radioligand binding; details: 10 μM, duplicate
Summary of the method: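 Test compound run at 10 μM in a commercial lead-profiling panel of 80 GPCRs, ion channels and transporters.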

[2] = Aqueous chemical stability; assay type: physicochemical; details: aqueous solution at room temperature

USP1/UAF1, sequence (O94782 whole entry): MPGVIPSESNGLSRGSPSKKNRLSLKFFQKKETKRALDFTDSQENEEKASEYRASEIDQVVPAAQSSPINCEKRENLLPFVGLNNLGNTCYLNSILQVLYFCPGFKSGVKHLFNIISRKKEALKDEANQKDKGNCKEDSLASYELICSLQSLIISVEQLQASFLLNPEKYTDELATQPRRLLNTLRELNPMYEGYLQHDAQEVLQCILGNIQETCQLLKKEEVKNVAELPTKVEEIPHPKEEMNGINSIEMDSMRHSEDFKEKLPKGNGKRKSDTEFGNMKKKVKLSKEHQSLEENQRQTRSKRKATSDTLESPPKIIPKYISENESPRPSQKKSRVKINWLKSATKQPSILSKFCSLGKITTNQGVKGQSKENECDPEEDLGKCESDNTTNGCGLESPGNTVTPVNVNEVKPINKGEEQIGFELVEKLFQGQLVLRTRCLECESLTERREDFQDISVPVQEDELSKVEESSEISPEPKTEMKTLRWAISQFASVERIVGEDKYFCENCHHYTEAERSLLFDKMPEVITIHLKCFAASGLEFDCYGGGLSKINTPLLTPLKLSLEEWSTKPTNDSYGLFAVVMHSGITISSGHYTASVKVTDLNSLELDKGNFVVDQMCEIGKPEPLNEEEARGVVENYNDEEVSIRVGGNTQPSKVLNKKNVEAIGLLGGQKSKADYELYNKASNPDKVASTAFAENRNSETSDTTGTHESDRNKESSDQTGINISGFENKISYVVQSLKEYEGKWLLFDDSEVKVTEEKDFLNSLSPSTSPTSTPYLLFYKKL
USP1/UAF1, sequence (Q8TAF3 whole entry partner): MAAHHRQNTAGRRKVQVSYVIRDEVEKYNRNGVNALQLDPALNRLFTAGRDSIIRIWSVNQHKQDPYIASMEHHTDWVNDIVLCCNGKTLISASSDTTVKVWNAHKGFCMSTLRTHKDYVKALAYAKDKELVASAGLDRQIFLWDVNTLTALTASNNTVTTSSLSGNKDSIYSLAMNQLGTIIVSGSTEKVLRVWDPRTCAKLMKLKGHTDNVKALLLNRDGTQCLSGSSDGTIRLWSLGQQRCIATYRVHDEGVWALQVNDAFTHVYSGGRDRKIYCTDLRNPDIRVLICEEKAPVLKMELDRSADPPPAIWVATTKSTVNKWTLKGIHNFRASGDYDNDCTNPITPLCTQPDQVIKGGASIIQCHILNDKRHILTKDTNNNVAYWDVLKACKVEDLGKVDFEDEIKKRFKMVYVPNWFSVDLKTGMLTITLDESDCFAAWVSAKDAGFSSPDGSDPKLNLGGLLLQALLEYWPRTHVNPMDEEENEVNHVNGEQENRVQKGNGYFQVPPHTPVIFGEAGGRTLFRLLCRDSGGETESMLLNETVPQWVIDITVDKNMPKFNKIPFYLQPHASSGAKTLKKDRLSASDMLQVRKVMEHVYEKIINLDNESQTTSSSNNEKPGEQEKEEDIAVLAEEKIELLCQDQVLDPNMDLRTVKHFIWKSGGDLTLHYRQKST

SMILES: FC(F)(F)c1ccccc1-c1nc(NCc2cccs2)c2ccccc2n1 [Compound 1, N-(Thiophen-2-ylmethyl)-2-(2-(trifluoromethyl)phenyl)quinazolin-4-amine]
- activity against a small panel of DUBs (small panel of DUBs): no significant activity
- effect on cell survival (in words) (H1299 cells): minimal
- appreciable inhibition among 451 kinases (451 kinases): only one of 451 kinases
- change in Ub-PCNA (in words) (Ub-PCNA in H1299 cells): dose-dependent increase in Ub-PCNA

- activity toward USP1/UAF1 (in words) (USP1/UAF1): inactivity
SMILES: FC(F)(F)c1cccc(-c2nc(NCc3ccc(-c4cccnc4)cc3)c3ccccc3n2)c1 [Compound 22]

- activity toward USP1/UAF1 (in words) (USP1/UAF1): inactivity
SMILES: FC(F)(F)c1ccc(-c2nc(NCc3ccc(-c4cccnc4)cc3)c3ccccc3n2)cc1 [Compound 23]

SMILES: CC(C)c1ccccc1-c1nc(NCc2ccc(-c3cccnc3)cc2)c2occc2n1 [Compound 48, 2-(2-Isopropylphenyl)-N-(4-(pyridin-3-yl)benzyl)furo[3,2-d]pyrimidin-4-amine]
- reduction of colony formation (H1299 cells): greater than 70%

SMILES: COc1cnc(-c2ccccc2C(C)C)nc1NCc1ccc(-c2cccnc2)cc1 [Compound 49, 2-(2-Isopropylphenyl)-5-methoxy-N-(4-(pyridin-3-yl)benzyl)pyrimidin-4-amine]
- reduction of colony formation (H1299 cells): greater than 70%

- activity toward USP1/UAF1 (in words) (USP1/UAF1): complete loss of activity
SMILES: Cc1cnc(-c2ccccc2C(C)C)nc1NCC1CCN(C)CC1 [Compound 58]

SMILES: Cc1cnc(-c2ccccc2C(C)C)nc1NCC1CCN(c2cccnc2)CC1 [Compound 64, 2-(2-Isopropylphenyl)-5-methyl-N-((1-(pyridin-3-yl)piperidin-4-yl)methyl)pyrimidin-4-amine]
- reduction of colony formation (H1299 cells): greater than 70%
- change in Ub-PCNA (in words) (Ub-PCNA in H1299 cells): dose-dependent increase in Ub-PCNA
- lowest concentration at which an increase in Ub-PCNA was observed (Ub-PCNA in H1299 cells): 1 µM

SMILES: Cc1cnc(-c2ccccc2C(C)C)nc1NCc1ccc(-n2ccnc2)cc1 [Compound 69, N-(4-(1H-Imidazol-1-yl)benzyl)-2-(2-isopropylphenyl)-5-methylpyrimidin-4-amine]
- reduction of colony formation (H1299 cells): greater than 70%

- clearance [1]: > 70 mL/min/kg
- Caco-2 (A→B) Papp (Caco-2): 22.98 10^–6 cm/s
- stability in mouse plasma (in words) (Mouse plasma stability): stable
- inhibition of Ca^2+ channel (Ca^2+ channel): > 50%
- stability in PBS buffer, assay buffer, pH 2, pH 9 (in words) [2]: stable
SMILES: Cc1cnc(-c2ccccc2C(C)C)nc1NCc1ccc(-n2ccnn2)cc1 [Compound 70, N-(4-(1H-1,2,3-Triazol-1-yl)benzyl)-5-methyl-2-(2-isopropylphenyl)pyrimidin-4-amine]
- reduction of colony formation (H1299 cells): greater than 70%
- change in Ub-PCNA (in words) (Ub-PCNA in H1299 cells): dose-dependent increase in Ub-PCNA
- lowest concentration at which an increase in Ub-PCNA was observed (Ub-PCNA in H1299 cells): 1 µM

- activity toward USP1/UAF1 (in words) (USP1/UAF1): lost all activity
SMILES: Cc1cnc(-c2ccccc2C2COC2)nc1NCc1ccc(-c2cccnc2)cc1 [Compound 72, 5-methyl-2-(2-(oxetan-3-yl)phenyl)-N-(4-(pyridin-3-yl)benzyl)pyrimidin-4-amine]

SMILES: Cc1cnc(-c2ccccc2C2COC2)nc1NCc1ccc(-n2ccnn2)cc1 [Compound 77, N-(4-(1H-1,2,3-Triazol-1-yl)benzyl)-5-methyl-2-(2-(oxetan-3-yl)phenyl)pyrimidin-4-amine]
- activity toward USP1/UAF1 (in words) (USP1/UAF1): lost all activity
- effect on cell survival (in words) (H1299 cells): no effect
- EC50 (H1299 cells; Homo sapiens, NCI-H1299, read-out: EC50 cell survival (colony formation)): > 25 µM
